Source: PubChem
A selection: hits, their analogues and other compounds. The true share with any hit is near 5.5%.
Cl transport mod – KCC2 (human) Cl- transport modulation | B-score of Tl+ flux slope (higher = more flux/activation; lower = inhibition) at 10 µM | KCC2 cells, thallium flux FluoZin-2 fluorescence | 190,000 tested, 2.2% active;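 active means thallium flux slope and its plate-corrected score both differing from the plate sample mean at a set confidence after two filtering rounds, in either direction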;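 further: slope of fluorescence scaled to starting intensity during 10 to 20 s after thallium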
Target sequence (Q9H2X9 whole entry, looked up): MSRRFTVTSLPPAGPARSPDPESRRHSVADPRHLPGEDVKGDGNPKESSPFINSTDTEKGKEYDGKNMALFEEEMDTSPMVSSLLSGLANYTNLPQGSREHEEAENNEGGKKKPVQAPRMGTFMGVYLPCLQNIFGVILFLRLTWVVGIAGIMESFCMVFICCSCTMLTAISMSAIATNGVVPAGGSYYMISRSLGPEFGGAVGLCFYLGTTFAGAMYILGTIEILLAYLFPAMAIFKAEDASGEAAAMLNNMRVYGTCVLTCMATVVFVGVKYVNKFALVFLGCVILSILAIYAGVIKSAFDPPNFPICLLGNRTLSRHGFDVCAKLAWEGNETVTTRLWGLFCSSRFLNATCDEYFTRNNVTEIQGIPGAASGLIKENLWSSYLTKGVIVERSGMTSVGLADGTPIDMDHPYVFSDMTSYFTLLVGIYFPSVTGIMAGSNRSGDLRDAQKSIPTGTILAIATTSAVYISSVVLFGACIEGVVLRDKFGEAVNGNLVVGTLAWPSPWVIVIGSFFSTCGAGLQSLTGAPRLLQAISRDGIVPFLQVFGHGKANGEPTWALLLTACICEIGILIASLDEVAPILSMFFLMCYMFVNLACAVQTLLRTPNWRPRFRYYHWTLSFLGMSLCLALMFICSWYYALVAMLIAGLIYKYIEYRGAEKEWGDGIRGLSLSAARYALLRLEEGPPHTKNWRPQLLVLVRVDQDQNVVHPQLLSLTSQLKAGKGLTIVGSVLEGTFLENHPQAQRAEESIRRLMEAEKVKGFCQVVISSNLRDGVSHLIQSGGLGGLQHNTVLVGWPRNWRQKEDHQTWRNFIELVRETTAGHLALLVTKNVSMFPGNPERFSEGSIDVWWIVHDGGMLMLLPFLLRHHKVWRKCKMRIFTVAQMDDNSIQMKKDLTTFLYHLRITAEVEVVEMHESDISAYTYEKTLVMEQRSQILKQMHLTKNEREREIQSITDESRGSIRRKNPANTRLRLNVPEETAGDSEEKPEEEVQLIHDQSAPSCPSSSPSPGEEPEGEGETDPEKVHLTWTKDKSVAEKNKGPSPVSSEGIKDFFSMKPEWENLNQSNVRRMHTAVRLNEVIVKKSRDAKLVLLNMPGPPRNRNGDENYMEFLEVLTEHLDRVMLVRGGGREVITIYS
STAT1 blocker – reduces IFN-gamma driven STAT1 reporter signal | NIH 3T3 STAT1-luciferase reporter, luminescence | inhibition, % at 5.5 µM | 200,000 tested, 0.35% active | AID 920;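 active means inhibition above a set limit, the mean inhibition across all tested compounds plus 3 SD, cut at about 34% in these data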;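 further: 0% = IFN-gamma with DMSO and 100% = IFN-gamma with 300 µM nifuroxazide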
STAT3 act – increases IL-6 driven STAT3 reporter signal; U3A cells, IL-6 STAT3-luciferase reporter, luminescence; 100% = signal with IL-6 EC80 alone; activation (% of control), % at 5.6 µM; 190,000 tested, 0.91% active;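 active means activation above the screen-wide mean of compound activation plus 3 SD, cut at about 130% in these data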;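 further: 0% = background luminescence of wells with medium and substrate only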
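Material: STAT3-luciferase reporter U3A cells; Probe or stimulus: IL-6 (33 ng/mL); Incubation: compound pre-incubation 1 h before IL-6, then 6 h stimulation at 37 °C; Technique: luminescence from STAT3-driven luciferase reporter; Evaluation: % activation versus median of IL-6-stimulated wells; Controls: IL-6-only high control.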
HSV augment – increases HSV replication in cells | AID 1956 | maximum fold increase | HSV replication augmentation in cells, fold increase | 220,000 tested, 0.005% active; in the data active means maximum fold increase above about 1.5; inconclusive means no clear call, values can overlap the other calls; tested in PC3 cells
STAT1 act – STAT1 signaling activation; 200,000 tested, 2.6% active; AID 932; NIH 3T3 STAT1-luciferase reporter, IFN-gamma, luminescence; 100% = IFN-gamma alone, no compound; activation (% of control), % at 5.5 µM;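 active means activation above the screen-wide mean activation plus 3 SD, cut at about 130% in these data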;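 further: raw ratio to IFN-gamma control signal so 100% means no change and 0% no light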
STAT3 inh – reduces IL-6 driven STAT3 reporter signal | U3A cells, IL-6 STAT3-luciferase reporter, luminescence; host cell line lacks STAT1 | inhibition, % at 5.5 µM | 190,000 tested, 0.89% active | AID 862;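 active means inhibition above the mean inhibition across all screened compounds plus 3 SD, cut at about 44% in these data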;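 further: 0% = DMSO only wells and 100% = 100 µM nifuroxazide control wells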
An asterisk follows results filed as active; i = inactive; u = inconclusive; x = no result given.

SMILES	Cl transport mod	STAT1 blocker	STAT3 act	HSV augment	STAT1 act	STAT3 inh
Cc1occc1C(=O)Nc1ccc(OCc2ccccc2)cc1	-0.45	-32	93	i	129*	10
O=C(CSc1nnc2ccccn12)Nc1ccc2c(c1)OCCO2	0.65	-45	104	i	139*	0
O=C(Nc1ccc([N+](=O)[O-])cc1)C(Cc1ccccc1)N1C(=O)c2cccc3cccc(c23)C1=O (stereo unspecified)	1.5	0	135*	i	100	-44
COc1ccc(C(=O)COc2ccccc2C(=O)Nc2ccccc2)cc1	0.034	-3	97	i	103	10
COc1ccc(C2/C=C\CN(C(=O)CC(C)(C)C)CC(=O)N2Cc2ccc(F)cc2)cc1 (stereo unspecified)	-2.4	x	x	i	x	x
COc1n[nH]c(C(=O)Nc2nc3ccccc3s2)c1[N+](=O)[O-]	0.079	-41	123	i	134*	-22
Cc1cc(C(=O)COC(=O)c2ccc(O)cc2)c(C)n1Cc1ccco1	-0.069	-49	108	i	149*	-12
C=CCNC(=S)NNC(=O)COc1ccc(Br)cc1	0.66	-14	97	i	113	4
O=C1OC2(CCCCC2)OC(=O)C1=CNc1nc2ccccc2s1	3.7*	2	98	i	97	2
O=C1CN(c2nc(-c3cccnc3)nc3sc4c(c23)CCCC4)CCN1	-1.4	-9	105	i	106	6
Cc1ccc(CCC(=O)Nc2ccccc2F)s1	0.046	-42	86	i	137*	23
Cc1nn(C)c(C)c1CCC(=O)O	-0.041	3	99	i	96	4
C=CCNC(=S)NNC(=O)c1ccccc1OCC	0.52	2	91	i	96	16
COC(=O)c1cccc(NC(=O)c2cccc(OC)c2)c1	-0.34	-34	108	i	131*	-7
CC(Sc1ccsc1[N+](=O)[O-])C(=O)NCCc1ccc(Cl)cc1 (stereo unspecified)	-2.6	5	98	i	96	6
O=C(CC1Nc2ccccc2NC1=O)Nc1ccc2c(c1)OCO2 (stereo unspecified)	0.032	-14	90	i	111	14
Cc1cnc(NC(=O)c2cc3ccccc3o2)s1	-0.6	43*	53	i	59	60*
COc1ccc(NC(=O)c2ccccn2)cc1	x	27	34	i	84	77*
Cc1ccc(S(=O)(=O)N(C)CC(=O)N/N=C/c2ccc(C)o2)cc1	0.14	x	x	i	x	x
CCn1c(C)cs/c1=N\C(=S)Nc1ccccc1C	0.0085	5	98	i	96	3
CSCCC(=O)Nc1nc(-c2ccccn2)cs1	0.94	-6	105	i	105	-1
CCOc1ccc(N(CC(=O)NCC2CCCO2)S(=O)(=O)c2ccc(SC)cc2)cc1 (stereo unspecified)	x	0	101	i	100	5
CCN(C(=S)NC(=O)c1ccccc1Br)C1CCCCC1	63*	3	102	i	97	3
CCCCn1c(N)c(N(CC)C(=O)C(c2ccccc2)c2ccccc2)c(=O)[nH]c1=O	-0.75	-5	106	i	106	-7
Cc1ccc(C(=O)Nc2ccc3nc(C)sc3c2)s1	x	-44	100	i	141*	4
SMILES	Cl transport mod	STAT1 blocker	STAT3 act	HSV augment	STAT1 act	STAT3 inh
CCOCCN1CCN(C(=O)CN2CCCC2=O)CC1	0.65	-9	103	i	108	-6
Cc1ccc(N=C2NC(=O)/C(=C/C=C/c3ccco3)S2)cc1	-0.049	-5	114	u	104	-17
CCCCCCC(=O)N/N=C1\CCCc2ccccc21	0.03	11	99	i	91	5
CC(=O)Nc1ccc2nc(C3CC3)n(Cc3ccc(Cl)cc3)c(=O)c2c1	-0.057	-52	109	i	146*	-10
CS(=O)(=O)Nc1ccc(C2=NN(S(C)(=O)=O)C(c3ccc4c(c3)OCO4)C2)cc1 (stereo unspecified)	0.0061	-49	116	u	143*	-16
COc1ccc2cc(C(=O)Nc3ccc(Cl)cc3)sc(=O)c2c1OC	0.86	5	89	i	96	13
O=C(O)CCC(=O)NNC(=O)c1ccc(Br)cc1	0.48	-3	97	i	103	6
